Data taken from ChEMBL document CHEMBL1833793 (Bioorg Med Chem Lett, 2011).
Calls of active or inactive are those of the source. The calls are words filed in the database; no cut-off is given here.

Tests used:
[1] = Plasma concentration in cPP-induced feeding rat model at 30 mg/kg, po after 2 hrs; type: ADME, organism-based; parameters: dose 30 mg/kg, route oral
Outline: (§1)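 Satellite rats (n = 2/dose per week), cannulated in the lateral cerebral ventricle for the feeding study, dosed orally at 3, 10 or 30 mg/kg as a suspension in 20% HP-β-cyclodextrin. Plasma was sampled 1, 2, 4, 6 or 24 h after dosing, alongside i.c.v. cPP (0.6 nmol) feeding tests. Values are given as mean with SD.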

[2] = Drug uptake in rat brain at 10 mg/kg, po after 4 hrs; type: ADME, organism-based; parameters: dose 10 mg/kg, route oral; settings: read-out: Drug uptake
Outline: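 Rat single oral dose of 10 mg/kg, two animals; plasma and brain homogenate levels measured at 4 h and averaged; quantification limit 2 ng/mL plasma, 2 ng/g brain.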

[3] = Plasma protein binding in rat; type: ADME, cell-free; settings: read-out: PPB (converted)
[4] = Plasma concentration in cPP-induced feeding rat model at 3 mg/kg, po after 6 hrs; type: ADME, organism-based; parameters: dose 3 mg/kg, route oral; outline: as §1
[5] = system: Brain; assay: Free drug level in brain of cPP-induced feeding rat model; type: ADME, tissue-based; settings: in vivo
[6] = system: Liver microsomes; assay: Intrinsic clearance in rat liver microsome; type: ADME
[7] = organism: Rattus norvegicus; assay: Inhibition of food intake in rat after 24 hrs starvation; type: functional, organism-based
[8] = Half life in mouse at 1 mg/kg, iv and 2 mg/kg, po by HPLC analysis; type: ADME, organism-based; settings: in vivo
[9] = target: Voltage-gated inwardly rectifying potassium channel KCNH2 (Homo sapiens, UniProt Q12809); assay: Inhibition of human ERG by patch-clamp assay
Sequence of Voltage-gated inwardly rectifying potassium channel KCNH2 (Q12809 whole entry): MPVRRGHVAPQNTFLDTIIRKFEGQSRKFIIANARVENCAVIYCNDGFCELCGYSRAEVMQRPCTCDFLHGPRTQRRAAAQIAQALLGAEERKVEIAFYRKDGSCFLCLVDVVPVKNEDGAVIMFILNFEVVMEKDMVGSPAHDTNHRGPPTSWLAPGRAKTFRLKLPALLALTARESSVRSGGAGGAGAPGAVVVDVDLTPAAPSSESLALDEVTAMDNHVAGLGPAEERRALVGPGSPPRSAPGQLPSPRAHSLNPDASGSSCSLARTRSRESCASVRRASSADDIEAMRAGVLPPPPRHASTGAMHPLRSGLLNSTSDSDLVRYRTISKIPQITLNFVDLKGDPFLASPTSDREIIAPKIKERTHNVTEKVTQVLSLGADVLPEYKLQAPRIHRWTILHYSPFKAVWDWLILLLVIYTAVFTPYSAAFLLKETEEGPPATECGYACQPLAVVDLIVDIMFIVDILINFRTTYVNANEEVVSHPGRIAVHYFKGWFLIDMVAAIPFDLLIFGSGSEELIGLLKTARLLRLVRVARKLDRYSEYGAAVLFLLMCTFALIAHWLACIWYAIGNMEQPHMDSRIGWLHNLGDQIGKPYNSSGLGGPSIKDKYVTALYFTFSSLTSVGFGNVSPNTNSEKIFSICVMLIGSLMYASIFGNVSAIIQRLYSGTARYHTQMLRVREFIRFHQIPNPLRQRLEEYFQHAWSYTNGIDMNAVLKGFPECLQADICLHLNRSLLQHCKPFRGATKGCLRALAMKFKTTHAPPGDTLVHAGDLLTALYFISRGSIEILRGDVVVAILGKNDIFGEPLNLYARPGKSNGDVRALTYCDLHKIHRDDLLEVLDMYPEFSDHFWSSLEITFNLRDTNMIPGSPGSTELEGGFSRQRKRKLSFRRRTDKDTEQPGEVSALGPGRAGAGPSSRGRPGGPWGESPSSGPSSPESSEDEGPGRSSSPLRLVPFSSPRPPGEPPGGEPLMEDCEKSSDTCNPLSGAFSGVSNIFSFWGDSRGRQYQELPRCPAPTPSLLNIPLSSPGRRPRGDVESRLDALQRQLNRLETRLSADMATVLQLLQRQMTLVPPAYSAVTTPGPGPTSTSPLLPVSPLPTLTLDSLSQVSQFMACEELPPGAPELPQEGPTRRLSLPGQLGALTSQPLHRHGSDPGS

[10] = Volume of distribution at steady state in mouse at 1 mg/kg, iv and 2 mg/kg, po by HPLC analysis; type: ADME, organism-based; settings: in vivo, read-out: Vdss
[11] = Drug uptake in brain of cPP-induced feeding rat model at 3 mg/kg, po after 4 hrs; type: ADME, organism-based; parameters: dose 3 mg/kg, route oral; settings: read-out: Drug uptake
Outline: (§2)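 Satellite rats (n = 2/dose) sampled each week alongside the cPP feeding test; Lu-series dosed po at 3, 10 or 30 mg/kg as suspension in 20% HP-β-cyclodextrin; plasma (ng/mL) and brain tissue (ng/g) levels taken at 1, 2, 4, 6 and 24 h post-dose; mean ± SD reported.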

[12] = Plasma protein binding in human; type: ADME, cell-free; settings: read-out: PPB (converted)
[13] = Plasma concentration in cPP-induced feeding rat model at 10 mg/kg, po after 2 hrs; type: ADME, organism-based; parameters: dose 10 mg/kg, route oral; outline: as §2
[14] = target: T1, Neuropeptide Y receptor type 2 (Homo sapiens, UniProt P49146); assay: Antagonist activity at human NPY2 receptor assessed as calcium mobilization by FLIPR assay; type: functional
T1 sequence (P49146 whole entry): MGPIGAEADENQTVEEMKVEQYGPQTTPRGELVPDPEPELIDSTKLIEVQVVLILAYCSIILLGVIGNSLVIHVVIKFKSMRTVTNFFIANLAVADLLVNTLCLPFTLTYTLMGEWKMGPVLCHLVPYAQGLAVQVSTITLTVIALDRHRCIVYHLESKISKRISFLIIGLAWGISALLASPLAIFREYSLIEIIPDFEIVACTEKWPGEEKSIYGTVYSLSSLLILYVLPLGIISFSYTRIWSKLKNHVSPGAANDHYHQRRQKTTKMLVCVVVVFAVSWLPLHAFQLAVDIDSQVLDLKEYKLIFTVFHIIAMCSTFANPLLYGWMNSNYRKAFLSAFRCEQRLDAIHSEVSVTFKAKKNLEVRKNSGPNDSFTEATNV

[15] = Drug uptake in brain of cPP-induced feeding rat model at 10 mg/kg, po after 2 hrs; type: ADME, organism-based; parameters: dose 10 mg/kg, route oral; settings: read-out: Drug uptake; outline: as §2
[16] = Plasma clearance in Sprague-Dawley rat at 1 mg/kg, iv and 2 mg/kg, po by HPLC analysis; type: ADME, organism-based
Outline: (§3)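 Male Sprague-Dawley rats (200–250 g, n = 2) with jugular and carotid cannulae, dosed 1 mg/kg iv and 2 mg/kg po in crossover after 24 h washout. Vehicle was 20% beta cyclodextrin, pH adjusted with methanesulfonic acid to give a solution. Automated serial blood sampling took 12 time points over 24 h. Plasma was quantified by HPLC-MS/MS, with noncompartmental analysis.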

[17] = Tmax in Sprague-Dawley rat at 1 mg/kg, iv and 2 mg/kg, po by HPLC analysis; type: ADME, organism-based; settings: in vivo
Outline: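 Male Sprague–Dawley rats (n = 2) with jugular and carotid cannulae, 200–250 g, dosed 1 mg/kg iv and 2 mg/kg po in crossover after a 24 h washout. Vehicle was 20% beta-cyclodextrin, pH adjusted with methanesulfonic acid. Twelve serial blood samples were taken over 24 h, plasma measured by HPLC-MS/MS, and parameters derived by noncompartmental analysis.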

[18] = target: 5-hydroxytryptamine receptor 2B (Homo sapiens, UniProt P41595); assay: Binding affinity to human 5HT2B receptor
Sequence of 5-hydroxytryptamine receptor 2B (P41595 whole entry): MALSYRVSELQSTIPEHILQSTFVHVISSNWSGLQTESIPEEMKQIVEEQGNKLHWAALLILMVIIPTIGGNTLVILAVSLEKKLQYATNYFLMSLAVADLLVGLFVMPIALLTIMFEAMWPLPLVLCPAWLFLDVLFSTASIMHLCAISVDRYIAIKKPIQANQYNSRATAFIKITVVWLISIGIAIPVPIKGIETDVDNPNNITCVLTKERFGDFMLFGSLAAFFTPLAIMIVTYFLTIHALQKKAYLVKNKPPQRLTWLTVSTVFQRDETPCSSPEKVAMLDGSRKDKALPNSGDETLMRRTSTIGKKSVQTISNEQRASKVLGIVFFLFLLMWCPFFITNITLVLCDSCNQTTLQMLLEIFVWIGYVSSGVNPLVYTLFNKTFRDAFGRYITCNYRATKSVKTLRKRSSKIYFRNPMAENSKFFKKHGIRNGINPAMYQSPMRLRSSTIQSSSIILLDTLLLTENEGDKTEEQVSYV

[19] = Drug uptake in brain of cPP-induced feeding rat model at 30 mg/kg, po after 6 hrs; type: ADME, organism-based; parameters: dose 30 mg/kg, route oral; settings: read-out: Drug uptake; outline: as §2
[20] = Drug uptake in brain of cPP-induced feeding rat model at 3 mg/kg, po after 2 hrs; type: ADME, organism-based; parameters: dose 3 mg/kg, route oral; settings: read-out: Drug uptake; outline: as §2
[21] = system: Rattus norvegicus; assay: Antistress activity against chronic mild stress Sprague-Dawley rat model assessed as increase in sucrose consumption at 10 mg/kg, ip bid measured after 4 weeks; type: functional; settings: route intraperitoneal
[22] = target: Cytochrome P450 2C19 (Homo sapiens, UniProt P33261); assay: Inhibition of CYP2C19; type: ADME
Sequence of Cytochrome P450 2C19 (P33261 whole entry): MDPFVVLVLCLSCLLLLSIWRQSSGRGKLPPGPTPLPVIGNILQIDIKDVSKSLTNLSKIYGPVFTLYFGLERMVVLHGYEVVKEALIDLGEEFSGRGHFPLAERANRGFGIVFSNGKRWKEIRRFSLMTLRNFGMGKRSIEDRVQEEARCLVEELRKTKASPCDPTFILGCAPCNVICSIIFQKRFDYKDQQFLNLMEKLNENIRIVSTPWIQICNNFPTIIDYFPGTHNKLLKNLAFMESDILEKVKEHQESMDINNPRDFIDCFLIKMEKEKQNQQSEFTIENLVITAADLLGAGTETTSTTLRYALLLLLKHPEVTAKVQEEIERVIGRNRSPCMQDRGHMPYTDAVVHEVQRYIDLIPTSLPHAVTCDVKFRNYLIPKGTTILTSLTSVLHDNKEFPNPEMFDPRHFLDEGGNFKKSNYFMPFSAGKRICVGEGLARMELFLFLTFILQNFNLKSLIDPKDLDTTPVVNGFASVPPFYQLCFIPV

[23] = Oral bioavailability in Sprague-Dawley rat at 2 mg/kg by HPLC analysis; type: ADME, organism-based; settings: in vivo; outline: as §3
[24] = Drug uptake in brain of cPP-induced feeding rat model at 10 mg/kg, po after 4 hrs; type: ADME, organism-based; parameters: dose 10 mg/kg, route oral; settings: read-out: Drug uptake; outline: as §2
[25] = Drug uptake in brain of cPP-induced feeding rat model at 30 mg/kg, po after 4 hrs; type: ADME, organism-based; parameters: dose 30 mg/kg, route oral; settings: read-out: Drug uptake; outline: as §2
[26] = Drug uptake in brain of cPP-induced feeding rat model at 30 mg/kg, po after 2 hrs; type: ADME, organism-based; parameters: dose 30 mg/kg, route oral; settings: read-out: Drug uptake; outline: as §2
[27] = target: T2, Neuropeptide Y receptor type 5 (Homo sapiens, UniProt Q15761); assay: Antagonist activity at human NPY5 receptor assessed as calcium mobilization by FLIPR assay; type: functional
T2 sequence (Q15761 whole entry): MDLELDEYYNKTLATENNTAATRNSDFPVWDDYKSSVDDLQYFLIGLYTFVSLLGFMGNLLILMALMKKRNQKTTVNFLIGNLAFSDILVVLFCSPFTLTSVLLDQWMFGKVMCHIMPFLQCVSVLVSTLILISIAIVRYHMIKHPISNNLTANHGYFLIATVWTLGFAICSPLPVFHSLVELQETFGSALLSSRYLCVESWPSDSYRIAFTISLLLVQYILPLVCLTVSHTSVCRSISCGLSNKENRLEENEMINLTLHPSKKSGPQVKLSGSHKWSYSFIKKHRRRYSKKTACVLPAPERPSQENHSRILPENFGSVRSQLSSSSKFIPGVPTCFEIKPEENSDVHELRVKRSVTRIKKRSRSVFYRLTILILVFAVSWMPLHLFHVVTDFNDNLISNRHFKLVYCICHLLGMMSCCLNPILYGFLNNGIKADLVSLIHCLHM

[28] = Plasma concentration in cPP-induced feeding rat model at 10 mg/kg, po after 6 hrs; type: ADME, organism-based; parameters: dose 10 mg/kg, route oral; outline: as §2
[29] = Drug uptake in brain of cPP-induced feeding rat model at 10 mg/kg, po after 1 hr; type: ADME, organism-based; parameters: dose 10 mg/kg, route oral; settings: read-out: Drug uptake; outline: as §2
[30] = Plasma concentration in cPP-induced feeding rat model at 10 mg/kg, po after 1 hr; type: ADME, organism-based; parameters: dose 10 mg/kg, route oral; outline: as §2
[31] = Plasma concentration in cPP-induced feeding rat model at 10 mg/kg, po after 4 hrs; type: ADME, organism-based; parameters: dose 10 mg/kg, route oral; outline: as §2

concentration at 2 h [1]: 337 ng/mL
concentration at 4 h [2]: 460 ng/g
fraction unbound [3]: 0.006
concentration at 6 h [4]: 30 ng/mL
Drug uptake [5]: 0.4 nM
CL [6]: 40 mL/min
half-life [8]: 8.2 h
Vd [10]: 3.6 L/kg
concentration at 4 h [11]: 52 ng/g
fraction unbound [12]: 0.018
concentration at 2 h [13]: 260 ng/mL
IC50 [14]: > 1000 nM
concentration at 2 h [15]: 244 ng/g
clearance [16]: 18.3 mL/min/kg
Tmax [17]: 1.9 h
Ki [18]: 245 nM
concentration at 6 h [19]: 401 ng/g
concentration at 2 h [20]: 87 ng/g
IC50 [22]: > 10000 nM
bioavailability [23]: 92%
concentration at 4 h [24]: 172 ng/g
concentration at 4 h [25]: 643 ng/g
concentration at 2 h [26]: 319 ng/g
IC50 [27]: 1.8 nM
concentration at 6 h [28]: 46 ng/mL
concentration at 1 h [29]: 179 ng/g
concentration at 1 h [30]: 159 ng/mL
concentration at 4 h [31]: 141 ng/mL
SMILES: CS(=O)(=O)NC[C@H]1CC[C@H](Nc2nc3c(s2)CCSc2ccccc2-3)CC1
inhibition [7]: inactive
IC50 [9]: > 10000 nM
Activity [21]: >10%
